Screens (PubChem)
A selection: hits, their analogues and other compounds. The true share with any hit is near 4%.
S1P3 antag = S1P3 (human) receptor antagonism | Q99500 | CHO S1P3 NFAT-BLA reporter, FRET fluorescence, antagonist mode | inhibition, % at 4.98 µM | 170,000 tested, 0.27% active | AID 485;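 active = inhibition above the plate cutoff, the mean inhibition of test wells on that plate plus 3 SD, cut at about 28% in these data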;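 also: cells challenged with S1P at its EC80 of 0.8 µM; blue over green emission ratio from cleaved BLA substrate after 4 h stimulation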
Mdm2 ligase inh = Mdm2 E3 ligase (human) inhibition. cell-based MDM2 ubiquitination luciferase reporter, 2 h; 0 = plate control, 100 = twice control, blank-subtracted. signal enhancement, % at 5 µM. 210,000 tested, 0.11% active. AID 1230;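 active = signal enhancement of 30% or more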;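 also: luminescence tracks abundance of the self-degrading MDM2-luciferase fusion protein; higher signal means inhibition of MDM2 E3 ligase activity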
Target sequence (Q00987 whole entry, looked up, the tested form may be a part): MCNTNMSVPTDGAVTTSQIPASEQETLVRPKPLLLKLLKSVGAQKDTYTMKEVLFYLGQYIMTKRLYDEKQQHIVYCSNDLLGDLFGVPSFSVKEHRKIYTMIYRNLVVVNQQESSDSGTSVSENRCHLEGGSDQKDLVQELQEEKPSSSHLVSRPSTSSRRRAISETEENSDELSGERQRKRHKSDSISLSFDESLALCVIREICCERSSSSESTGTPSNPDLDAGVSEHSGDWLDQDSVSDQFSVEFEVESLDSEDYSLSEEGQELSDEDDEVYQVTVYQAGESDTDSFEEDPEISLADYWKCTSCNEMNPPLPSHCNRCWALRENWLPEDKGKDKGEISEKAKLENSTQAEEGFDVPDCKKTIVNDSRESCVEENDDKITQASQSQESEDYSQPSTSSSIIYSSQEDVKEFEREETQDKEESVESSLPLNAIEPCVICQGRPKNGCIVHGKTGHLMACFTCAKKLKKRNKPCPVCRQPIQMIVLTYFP
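Buffer or medium: Cells held in DMEM | Assay system: Stable mammalian line carrying autodegrading MDM2–luciferase fusion reporter | Quantity: 2000 cells/well | Times: 4 h settle plus 2 h compound, 37 °C | Doses: One concentration, 5 µM, with 0.2% DMSO | Technique: Luminescence with SteadyLite reagent, 15 min at room temperature | Benchmarks: Plate controls and plate blanks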
CHOP inhibitor = CHOP inhibition in unfolded protein response; CHO-K1 CHOP-promoter luciferase, tunicamycin-induced, 15-18 h; inhibition, % at 10 µM; 220,000 tested, 3.8% active; AID 2732;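 active = compounds that reduced the stress-induced luciferase reporter signal by more than about 70% of percent inhibition, limit read from the data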
Hsp70 activator = transcriptional activators of Hsp70. HeLa Hsp70 promoter luciferase reporter, luminescence; scaled: vehicle 0, proteasome-inhibitor control 100%. 200,000 tested, 0.04% active. AID 1203. activation, % at 10 µM;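 active = activation above the mean across all tested compounds plus 3 SD, cutoff set per campaign, cut at about 5.5% in these data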
Numbers stand for hits; n = inactive; x = no result shown.

SMILES	S1P3 antag	Mdm2 ligase inh	CHOP inhibitor	Hsp70 activator
O=C(Nc1ccc(/C=C/c2nc3ccccc3o2)cc1)c1cccc(C(F)(F)F)c1	x	n	93	n
COc1ccc(Nc2nc(N3CCCCC3)c3ccccc3n2)cc1	x	n	82	n
COc1ccc(Cl)cc1NC(=O)NC1CCCCC1	x	n	n	n
CCCCNC(=O)C(=O)N/N=C/c1ccc(OCC(=O)Nc2cccc(OC)c2)c(OC)c1	n	n	99	n
O=C(CSc1cccc(C(F)(F)F)c1)NC(=O)NCc1ccco1	n	n	82	n
CCc1ccccc1NC(=O)N1C2CCCC1CC(NC(=O)C(C)(C)C)C2 (stereo unspecified)	63	n	n	n
Cc1cc(C)n(-c2cc(N3CCN(C(=O)c4ccccc4C)CC3)ccc2[N+](=O)[O-])n1	x	x	x	n
O=C(O)c1ccc(Sc2nnc3ccccn23)c([N+](=O)[O-])c1	n	n	n	x
NNC(=O)c1nc[nH]c1C(=O)Nc1ccccc1[N+](=O)[O-]	n	n	n	n
COc1ccc(C(=O)Nc2ccc(Oc3nc(C)nc4sc(-c5ccccc5)cc34)cc2)cc1OC	n	n	81	n
COc1ccc2c(c1)-c1c(ssc1=S)C(C)(C)N2	x	n	n	n
CCOC(=O)Cc1c(C)nc2c(-c3ccc(Cl)cc3)c[nH]n2c1=O	n	x	n	n
Cc1ccc(N=CC2=C(O)CC(C)(C)CC2=O)nc1	x	n	n	n
Cc1cc(C)c(N2CCN(S(=O)(=O)N3CCCCCC3)CC2)c(C)c1	n	n	n	n
COc1ccc(NC(=O)CSc2nc3ccc(OC)cc3[nH]2)cc1	n	x	n	x
CC1=NOC(=O)/C1=C\c1ccc(-c2ccc(Br)cc2C(=O)O)o1	n	n	n	n
Cc1ccc(C(=O)O/N=C(\N)c2ccc(Br)cc2)cc1	x	n	72	n
COc1ccccc1NC(=O)CSc1nnc(CCC(=O)Nc2ccccc2F)n1C	n	n	n	x
CCN(CC)c1ccc(N=Cc2c(C)[nH]c3ccccc23)cc1	n	n	97	n
CCOC(=O)c1ccccc1NC(=O)CSc1nc(N)cc(N)n1	x	n	n	n
COc1cc(OC)c2c(C)c(Cl)c(=O)oc2c1	n	n	n	n
COc1ccc2[nH]c(C)c(CCN(Cc3cccs3)C(=S)Nc3ccc(F)cc3)c2c1	x	n	78	n
COc1ccc(N2CCN(C(=O)c3ccc4c(c3)[nH]c(=S)n3c5ccccc5nc43)CC2)cc1	n	n	73	n
COc1ccc(-c2n[nH]c(C)c2-c2cnn(-c3ccccc3)c2)c(O)c1	n	x	n	n
COc1ccc2c(CC(=O)Nc3ccccc3OC)coc2c1	n	n	n	n
SMILES	S1P3 antag	Mdm2 ligase inh	CHOP inhibitor	Hsp70 activator
O=C(NCc1ccc2[nH]c3c(c2c1)CCCC3)c1ccc(S(=O)(=O)N2CCCC2)cc1	n	x	77	n
COc1cc(OC)cc(C(=O)NNC(=S)NCc2ccco2)c1	n	n	n	n
CCOC(=O)CC(NC(=O)CCc1c(C)nc2ncnn2c1C)c1ccc(OC(C)C)cc1 (stereo unspecified)	n	n	n	n
Cn1c2ccccc2c2cnn(CC(=O)Nc3ccc(F)cc3F)c(=O)c21	n	n	88	x
NC(=S)c1ccc[n+]([C@@H]2O[C@@H](COP(=O)([O-])OP(=O)(O)OC[C@H]3O[C@@H](n4cnc5c(N)ncnc54)C(OP(=O)(O)O)[C@H]3O)C(O)C2O)c1 (stereo partly specified)	x	x	n	x
O=C(Nc1ccccc1O)/C(=C\c1ccccc1)NC(=O)c1ccccc1	n	n	n	n
CCN1CCC(NC(=O)Nc2ccc(F)cc2F)CC1	n	n	n	n
COC(=O)CSc1nnc(-c2sc3ccccc3c2Cl)o1	x	n	70.4	n
Cc1ccc(Oc2ncnc(N)c2[N+](=O)[O-])cc1	n	n	n	n
Cc1oc2ccc(O)c(CN3CCOCC3)c2c1C(=O)c1ccc(Cl)cc1	n	n	71	n
COc1cc(C)ccc1OCCOc1ccccc1Cl	x	n	76	n
CCOC(=O)/C(=C/c1c[nH]c2ccccc12)NC(C)=O	x	n	n	n
Cc1cc(NC(=O)CSc2nc3c(c(=O)n2CCc2ccccc2)SC(C)C3)no1 (stereo unspecified)	n	n	n	n
CCOC(=O)Cn1c(=NC(=O)C2COc3ccccc3O2)sc2cc(S(N)(=O)=O)ccc21 (stereo unspecified)	n	n	n	n
CC(C)=CC(=O)OCC(=O)Nc1ccc(Cl)cn1	x	n	75	n
Cc1cc2occ(CC(=O)Nc3nnc(C4CC4)s3)c2cc1C	x	n	90	n
CO/N=C/NC(=O)c1c(OC)ccnc1Oc1cccc(C(F)(F)F)c1	x	n	n	n
Cc1cc(C)n(-c2nc(NCC(C)O)c3c4c(sc3n2)COC(C)(C)C4)n1 (stereo unspecified)	x	n	n	n
COc1cccc(/C=N/NC(N)=S)c1OCc1cccc(Cl)c1	n	n	n	n
